Results on 22 compounds are retold here after ChEMBL document CHEMBL2321703, “Identification of novel D-amino acid oxidase inhibitors by in silico screening and their functional characterization in vitro” (J Med Chem, 2013).

For assay [1], the target named is T1, D-aspartate oxidase (Homo sapiens, UniProt Q99489).
T1 sequence (Q99489 whole entry): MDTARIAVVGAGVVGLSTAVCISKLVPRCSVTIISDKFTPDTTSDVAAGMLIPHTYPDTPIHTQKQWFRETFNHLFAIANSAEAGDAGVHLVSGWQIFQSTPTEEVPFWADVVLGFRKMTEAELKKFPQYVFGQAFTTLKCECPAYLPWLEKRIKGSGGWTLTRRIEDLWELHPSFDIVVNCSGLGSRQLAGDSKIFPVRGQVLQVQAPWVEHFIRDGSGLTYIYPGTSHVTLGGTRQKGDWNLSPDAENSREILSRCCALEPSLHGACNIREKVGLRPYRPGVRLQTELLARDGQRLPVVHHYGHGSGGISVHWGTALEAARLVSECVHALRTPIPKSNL
As to the kind of experiment: (§1) Inhibition of human recombinant N-terminal His-tagged DDO expressed in Escherichia coli BL21(DE3) using D-aspartate as substrate by colorimetric assay. In outline:
(§2)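 Purified enzyme (0.23–4.2 μg) with 10 mM D-Asp in air-saturated 40 mM sodium pyrophosphate pH 8.3, 23 U catalase, 60 μM FAD; 37 °C, 10 min; trichloroacetic acid stop; 2-oxo acid measured as 2,4-dinitrophenylhydrazone at A445.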

The target of assay [2] is T2, D-amino-acid oxidase (Homo sapiens, UniProt P14920). As to the kind of experiment: Inhibition of human recombinant N-terminal His-tagged DAO expressed in Escherichia coli BL21(DE3) using D-serine as substrate by colorimetric assay.
For assay [3], the target named is T2, D-amino-acid oxidase. As to the kind of experiment: Inhibition of human recombinant N-terminal His-tagged DAO expressed in Escherichia coli BL21(DE3) using D-alanine as substrate by colorimetric assay.
Assay [4] concerns the target T3, Serine racemase (Homo sapiens, UniProt Q9GZT4).
T3 sequence (Q9GZT4 whole entry): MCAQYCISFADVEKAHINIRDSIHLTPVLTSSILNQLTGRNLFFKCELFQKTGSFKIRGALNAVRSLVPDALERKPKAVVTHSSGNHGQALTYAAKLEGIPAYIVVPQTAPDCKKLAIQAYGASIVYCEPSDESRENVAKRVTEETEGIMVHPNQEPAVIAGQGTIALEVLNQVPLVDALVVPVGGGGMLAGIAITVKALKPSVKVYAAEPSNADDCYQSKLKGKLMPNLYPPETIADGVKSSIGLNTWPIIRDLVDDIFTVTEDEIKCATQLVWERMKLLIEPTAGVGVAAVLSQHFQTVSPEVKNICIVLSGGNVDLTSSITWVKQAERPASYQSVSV
As to the kind of experiment: (§3) Inhibition of human recombinant N-terminal His-tagged serine racemase expressed in Escherichia coli BL21(DE3) using L-serine as substrate after 10 mins by fluorescence assay. In outline: (§4)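 Purified enzyme (30 μg) in 40 mM Tris-HCl pH 8.0, 60 μM pyridoxal phosphate, 1 mM MgCl2, ATP, 1 mM dithiothreitol, 10 mM L-Ser, with compound; 37 °C, 10 min; methanol stop. D-Ser quantified by OPA/Boc-L-cysteine derivatization and reversed-phase HPLC fluorescence (ex 344, em 443 nm).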

Assay [5] has as its target T4, D-aspartate oxidase (Homo sapiens) (UniProt Q99489).
T4 sequence (whole entry): T1 sequence (Q99489 whole entry)
The assay is described as §1. In outline:
as §2

Assay [6] deals with T5, Serine racemase (Homo sapiens) (UniProt Q9GZT4).
T5 sequence (whole entry): T3 sequence (Q9GZT4 whole entry)
Described as §3. The method, boiled down:
as §4

The target in assay [7] is T2, D-amino-acid oxidase. The assay is described as follows: Binding affinity to human recombinant N-terminal His-tagged DAO expressed in Escherichia coli BL21(DE3) at 40 uM after 2 to 30 mins by absorption spectra analysis. Particulars: 200 uM, in the assay text read “at 200 uM” for “at 40 uM”. The method, boiled down: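 Purified enzyme at 1.7 μg/μL in 10 mM sodium pyrophosphate pH 8.3 with 2 mM EDTA, 5 mM 2-mercaptoethanol, 10% (v/v) glycerol; wavelength scans at 25 °C before and after compound addition (final 40 μM or 200 μM depending on compound), recorded at indicated times; binding inferred from perturbation of the absorption spectrum.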
Target sequence in this assay (P14920 whole entry, looked up): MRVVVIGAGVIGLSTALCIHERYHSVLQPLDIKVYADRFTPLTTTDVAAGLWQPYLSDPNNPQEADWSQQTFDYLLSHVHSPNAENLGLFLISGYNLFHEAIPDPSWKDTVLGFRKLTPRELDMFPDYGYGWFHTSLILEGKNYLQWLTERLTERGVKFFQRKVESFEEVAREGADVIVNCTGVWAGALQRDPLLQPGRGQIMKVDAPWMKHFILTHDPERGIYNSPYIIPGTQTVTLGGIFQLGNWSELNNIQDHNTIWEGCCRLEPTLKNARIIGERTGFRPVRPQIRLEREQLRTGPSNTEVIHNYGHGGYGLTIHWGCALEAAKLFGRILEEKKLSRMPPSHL

For assay [8], the system named is D-amino-acid oxidase (Homo sapiens), P14920 [Y224A]. The assay is described as follows: (§5) Inhibition of human recombinant N-terminal His-tagged DAO Y224A mutant expressed in Escherichia coli BL21(DE3) using D-alanine as substrate after 10 mins by Lineweaver-Burk plot analysis.
Assay [9] deals with HEK293. The assay is described as follows: Effect on L-alanine level in G418-resistant HEK293 cells at 83 uM by HPLC analysis relative to vehicle-treated control. Particulars: Homo sapiens. The format is functional, cell-based. The method, boiled down: (§6)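 293/NEO (empty-vector, G418-selected) or 293.HA-hDAO-24 (stable N-terminal HA-tagged human DAO) cells, 1 × 10^6 seeded, maintained in DMEM/10% FBS/800 μg/mL G418; next day fresh medium, compound or vehicle (5% DMSO solution) for 30 min, then 17 mM D-Ala for 24 h. Methanol extraction; D-/L-Ala by OPA/NAC derivatization HPLC with fluorescence; mean ± SD of three assays; Dunnett test vs vehicle.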

Assay [10] relates to D-amino-acid oxidase (Homo sapiens), P14920 [Y224F]. As to the kind of experiment: (§7) Inhibition of human recombinant N-terminal His-tagged DAO Y224F mutant expressed in Escherichia coli BL21(DE3) using D-alanine as substrate after 10 mins by Lineweaver-Burk plot analysis.
The target in assay [11] is T2, D-amino-acid oxidase. The assay is described as follows: Inhibition of human recombinant DAO expressed in G418-resistant HEK293/NEO cells assessed as effect on D-alanine level at 83 uM incubated for 30 mins prior to D-alanine addition measured after 24 hrs by HPLC analysis relative to vehicle-treated control. The format is cell-based. In outline:
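HEK293 cells stably carrying HA-tagged human DAO (clone 293.HA-hDAO-24) or empty vector (293/NEO), seeded at 1 × 10^6. Next day, fresh medium and 83 μM compound or vehicle (5% DMSO solution) for 30 min, then 17 mM D-Ala for 24 h. Cells methanol-extracted; D-/L-Ala by OPA/NAC-derivatized HPLC. Three independent assays, Dunnett test vs vehicle.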
Target sequence in this assay (P14920 whole entry, looked up): as above

The target in assay [12] is T2, D-amino-acid oxidase. The assay is described as follows: Binding affinity to human recombinant N-terminal His-tagged DAO expressed in Escherichia coli BL21(DE3) at 200 uM after 2 to 30 mins by absorption spectra analysis.
Target sequence in this assay (P14920 whole entry, looked up): as above
The test system of assay [13] is HEK293. The assay is described as follows: Effect on L-alanine level in G418-resistant HEK293 cells at 17 uM by HPLC analysis relative to vehicle-treated control. Particulars: Homo sapiens. The format is functional, cell-based. In outline:
as §6

The test system of assay [14] is HEK293/NEO. The assay is described as follows: Effect on L-alanine level in G418-resistant HEK293/NEO cells at 17 uM by HPLC analysis relative to vehicle-treated control. The format is functional, cell-based. The settings on record: Homo sapiens. In outline: as §6
For assay [15], the system named is HEK293/NEO. As to the kind of experiment: Effect on L-alanine level in G418-resistant HEK293/NEO cells at 83 uM by HPLC analysis relative to vehicle-treated control. The assay is classed as functional, cell-based. Particulars: Homo sapiens. The method, boiled down:
as §6

For assay [16], the target named is T2, D-amino-acid oxidase. The settings on record: HEK293, 83 uM.
Target sequence in this assay (P14920 whole entry, looked up): as above
Assay [17] concerns the target T2, D-amino-acid oxidase. The assay is described as follows: Competitive inhibition of human recombinant N-terminal His-tagged DAO expressed in Escherichia coli BL21(DE3) using D-alanine as substrate by Lineweaver-Burk plot analysis. In outline:
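Purified N-terminal His-tagged human DAO from E. coli BL21(DE3)pLysS. Colorimetric 2-oxo acid assay in air-saturated 40 mM sodium pyrophosphate pH 8.3 with catalase, 60 μM FAD and 0.5–40 mM D-Ala, 37 °C for 10 min. Stopped with TCA, derivatized with 2,4-dinitrophenylhydrazine, read at A445. Lineweaver–Burk plots; Ki confirmed by slope replot against inhibitor concentration. Three independent experiments.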
Target sequence in this assay (P14920 whole entry, looked up): as above

Assay [18] deals with D-amino-acid oxidase (Homo sapiens, UniProt P14920, Y224A). The description is as §5.
The target of assay [19] is D-amino-acid oxidase (Homo sapiens, UniProt P14920, Y224F). Described as §7.
The target of assay [20] is T2, D-amino-acid oxidase. As to the kind of experiment: Inhibition of human recombinant N-terminal His-tagged DAO expressed in Escherichia coli BL21(DE3) using D-alanine as substrate by Lineweaver-Burk plot analysis.
Target sequence in this assay (P14920 whole entry): as the sequence (P14920 whole entry, looked up) above

Each structure is given as a SMILES string. Calls of active or inactive are those of the source. No cut-off for these calls is given here. Bounds are passed on as bounds.

D-amino-acid oxidase (Homo sapiens), P14920 [Y224F], sequence (P14920 whole entry Y224F): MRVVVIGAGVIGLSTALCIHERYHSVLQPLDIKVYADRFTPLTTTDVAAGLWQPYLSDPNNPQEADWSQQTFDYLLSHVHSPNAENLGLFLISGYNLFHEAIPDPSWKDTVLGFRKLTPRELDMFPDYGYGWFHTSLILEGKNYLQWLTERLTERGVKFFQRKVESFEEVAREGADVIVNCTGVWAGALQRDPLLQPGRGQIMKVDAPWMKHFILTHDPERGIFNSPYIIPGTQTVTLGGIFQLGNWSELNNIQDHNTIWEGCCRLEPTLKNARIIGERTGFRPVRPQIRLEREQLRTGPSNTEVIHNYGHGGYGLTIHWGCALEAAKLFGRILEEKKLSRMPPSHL
D-amino-acid oxidase (Homo sapiens), P14920 [Y224A], sequence (P14920 whole entry Y224A): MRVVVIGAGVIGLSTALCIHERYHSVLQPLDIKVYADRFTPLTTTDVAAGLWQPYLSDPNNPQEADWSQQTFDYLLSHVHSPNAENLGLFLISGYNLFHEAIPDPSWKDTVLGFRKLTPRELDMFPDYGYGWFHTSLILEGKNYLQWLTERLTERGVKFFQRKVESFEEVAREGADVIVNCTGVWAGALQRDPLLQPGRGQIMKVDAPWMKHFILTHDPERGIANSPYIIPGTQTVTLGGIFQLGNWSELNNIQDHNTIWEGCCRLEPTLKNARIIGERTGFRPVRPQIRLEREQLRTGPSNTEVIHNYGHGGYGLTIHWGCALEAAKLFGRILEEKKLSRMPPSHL
D-amino-acid oxidase (Homo sapiens, UniProt P14920, Y224F), sequence (P14920 whole entry Y224F): as the sequence (P14920 whole entry Y224F) above
D-amino-acid oxidase (Homo sapiens, UniProt P14920, Y224A), sequence (P14920 whole entry Y224A): as the sequence (P14920 whole entry Y224A) above

For `C/C=C/C(=O)O` [CROTONIC ACID], the 50% inhibitory concentration (IC50) in assay [1] is more than 10000 µM; in assay [2] it was 357 µM; in [3] it was 598 µM; in assay [4] it was more than 10000 µM. Also, in assay [2], the inhibition entry was “Dose-dependent effect”.
In the case of `O=C(O)C1=CN2CCN=C2C=C1`, in assay [2], the IC50 was more than 1000 µM.
Still for that read-out and setting: as for `NC[C@H](O)c1ccc(O)c(O)c1` [NOREPINEPHRINE], the figure is more than 10000 µM.
Turning to `O=C(O)c1cc2c(s1)CCCC2`, the inhibition result in assay [5], in assay [3] and in [6] was “Dose-dependent effect” each time. Further, the IC50 in assay [1] is more than 10000 µM; in assay [2], 900 µM; in [3] it was 1450 µM; in assay [4] it was 5010 µM.
For the compound `Cc1ccccc1-c1nnc(O)o1`, the inhibition entry in assay [5], in assay [2], in assay [3] and in assay [6] was “Dose-dependent effect” throughout. Moreover, the IC50 in assay [1] is more than 5000 µM; in assay [2], 199 µM; in [3], 298 µM; in assay [4] it was more than 5000 µM.
For `CCCc1cc(C(=O)O)sc1C`, the inhibition result in [5], in [3] and in [6] was “Dose-dependent effect” in each case. Moreover, the IC50 in assay [1] was more than 10000 µM; in assay [2] it was 1830 µM; in assay [3] it was 3720 µM; in [4] it was 5160 µM.
In the case of `O=C(O)C(O)C(O)C(=O)O` (stereo not drawn), the half-inhibitory concentration (IC50) in assay [1] is 3920 µM; in assay [2], more than 10000 µM; in assay [4], 2820 µM.
Consider `O=C(O)c1ccc2cccnc2n1`, for which the half-inhibitory concentration (IC50) in assay [2] was more than 10000 µM.
In the case of `O=C(O)CC(=O)O` [MALONIC ACID], the inhibition entry in assay [5] and in assay [6] was “Dose-dependent effect” throughout. In addition, the figures for the half-inhibitory concentration (IC50) in [1], in assay [2] and in [4] were 1350 µM, more than 10000 µM and 24.9 µM, respectively. Further, in assay [7], the result was inactive.
Turning to `O=C(O)c1ccsc1`, the inhibition entry in assay [5], in assay [2], in assay [8], in [10], in assay [3] and in [6] was “Dose-dependent effect” throughout. Also, the results for the IC50 in [1] and in assay [4] were more than 10000 µM and 8210 µM, respectively. The outcome in [9], in [13], in [14] and in [15] was inactive. For the same compound, the inhibition entry in assay [11] is “inactive”. Moreover, the outcome in assay [12] was Active. For the same compound, the inhibition entry in assay [16] and in assay [17] was “Active” in each case.
Turning to `CNCC(=O)c1ccc(O)c(O)c1` [ADRENALONE], in [2], the IC50 is more than 1000 µM.
Same read-out and setting: the same measure for `Nc1ccc(-c2nnc(O)o2)cc1`: more than 10000 µM; for `Nc1cncc(C(=O)O)c1`: more than 2500 µM; for `Oc1cc(-c2ccccc2)no1`: more than 500 µM.
Same read-out and setting: as for `O=C(O)c1cc2c([nH]1)CCCC2`, the figure is more than 100 µM.
Regarding `CCc1cc(C(=O)O)sc1C`, the inhibition entry in [5], in [3] and in assay [6] was “Dose-dependent effect” each time. Moreover, the IC50 in assay [1] is more than 10000 µM; in assay [2] it was 666 µM; in assay [3], 1100 µM; in assay [4] it was 5720 µM.
Consider `O=c1[nH]nc(-c2ccccc2)o1`, for which the inhibition result in assay [5], in assay [3] and in [6] was “Dose-dependent effect” each time. For the same compound, the 50% inhibitory concentration (IC50) in [1] was more than 10000 µM; in assay [2], 253 µM; in assay [3], 365 µM; in assay [4], more than 10000 µM.
Take `Oc1nc(-c2ccccc2)no1`: the IC50 in [2] was more than 5000 µM.
The same measure, in the same setting: the same measure for `O=C(O)c1ccc[n+]([O-])c1` [OXINIACIC ACID]: more than 2500 µM.
As for `O=C(O)[C@@H](O)[C@@H](O)C(=O)O`, the inhibition entry in [5] and in assay [6] was “Dose-dependent effect” in each case.
In the case of `O=C(O)c1cc2c(s1)CCC2`, the inhibition entry in assay [5], in [2], in [8], in assay [10], in assay [3] and in assay [6] was “Dose-dependent effect” throughout. Further, the half-inhibitory concentration (IC50) was more than 10000 µM in assay [1], 28.5 µM in assay [2], 59.8 µM in assay [3] and 5280 µM in assay [4]. Besides, the inhibition constant Ki in assay [18] was found to be 4.59 µM; in assay [19] it was 14.4 µM; in assay [20] it was 9.92 µM. The result in [9], in assay [13] and in [15] was inactive. The inhibition entry in assay [11] was “inactive”. For the same compound, the outcome in assay [7] was Active. Moreover, the inhibition result in assay [17] was “Active”.
With `O=C(O)c1cn2ccccc2n1`, the half-maximal inhibitory concentration (IC50) in assay [2] was more than 2500 µM.
